{"source": "ChEMBL document CHEMBL1156308", "about": "(J Med Chem, 2010)", "key": {"[1]": {"assay": "Biodistribution in human lung at 108.7 mg, iv after 3 hrs", "assay_type": "ADME, organism-based", "settings": "read-out: Drug uptake"}, "[2]": {"assay": "Biodistribution in baboon Liver at 170 mg, iv after 15 mins", "assay_type": "ADME, organism-based", "settings": "papio hamadryas, read-out: Drug uptake", "outline": "(§1)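 Micro-dose [11C]-labelled drug given i.v. via a radial arm vein to baboons anaesthetised with ketamine (10 mg/kg i.m.), then maintained on oxygen, nitrous oxide and isoflurane (1–4%). Torso PET regions of interest were drawn by hand to give time-activity curves in %ID/cc. µg/ml values were estimated assuming a 10 mg/kg dose, a 17 kg baboon and signal coming from intact drug.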"}, "[3]": {"assay": "Biodistribution in baboon Liver at 170 mg, iv after 90 mins", "assay_type": "ADME, organism-based", "settings": "papio hamadryas, read-out: Drug uptake", "outline": "as §1"}, "[4]": {"assay": "Biodistribution in baboon Liver at 170 mg, iv after 60 mins", "assay_type": "ADME, organism-based", "settings": "papio hamadryas, read-out: Drug uptake", "outline": "as §1"}, "[5]": {"assay": "Biodistribution in baboon Liver at 170 mg, iv after 30 mins", "assay_type": "ADME, organism-based", "settings": "papio hamadryas, read-out: Drug uptake", "outline": "as §1"}, "[6]": {"assay": "Biodistribution in baboon whole brain at 170 mg, iv after 30 mins", "assay_type": "ADME, organism-based", "settings": "papio hamadryas, read-out: Drug uptake", "outline": "(§2)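 Brain PET ran 90 min after i.v. [11C]-labelled drug in anaesthetised baboons. Whole-brain regions of interest gave time-activity curves in %ID/cc. µg/ml values were estimated from baboon weight (17 kg) and the recommended human daily dose per kg, assuming signal comes from intact drug.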"}, "[7]": {"assay": "Biodistribution in baboon whole brain at 170 mg, iv after 60 mins", "assay_type": "ADME, organism-based", "settings": "papio hamadryas, read-out: Drug uptake", "outline": "as §2"}, "[8]": {"assay": "Biodistribution in baboon whole brain at 170 mg, iv after 90 mins", "assay_type": "ADME, organism-based", "settings": "papio hamadryas, read-out: Drug uptake", "outline": "as §2"}, "[9]": {"assay": "Biodistribution in baboon heart at 170 mg, iv after 15 mins", "assay_type": "ADME, organism-based", "settings": "papio hamadryas, read-out: Drug uptake", "outline": "as §1"}, "[10]": {"assay": "Biodistribution in baboon lung at 170 mg, iv after 15 mins", "assay_type": "ADME, organism-based", "settings": "papio hamadryas, read-out: Drug uptake", "outline": "as §1"}, "[11]": {"assay": "Biodistribution in baboon kidney cortex at 170 mg, iv after 15 mins", "assay_type": "ADME, organism-based", "settings": "papio hamadryas, read-out: Drug uptake", "outline": "as §1"}, "[12]": {"assay": "Biodistribution in baboon kidney medulla at 170 mg, iv after 15 mins", "assay_type": "ADME, organism-based", "settings": "papio hamadryas, read-out: Drug uptake", "outline": "as §1"}, "[13]": {"assay": "Biodistribution in baboon gallbladder at 170 mg, iv after 15 mins", "assay_type": "ADME, organism-based, Gall bladder", "settings": "papio hamadryas, read-out: Drug uptake", "outline": "as §1"}, "[14]": {"assay": "Biodistribution in baboon plasma at 170 mg, iv after 15 mins", "assay_type": "ADME, organism-based", "settings": "papio hamadryas, read-out: Drug uptake", "outline": "(§3)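 Anaesthetised baboons received [11C]-labelled drug i.v. (radial arm vein) by PET protocol. Arterial blood was drawn from a popliteal catheter every 5 s for 2 min, then at 2–90 min. Plasma activity is given as %ID/cc. µg/ml values were estimated from the human daily dose per kg scaled to a 17 kg baboon, assuming signal comes from intact drug.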"}, "[15]": {"assay": "Biodistribution in baboon heart at 170 mg, iv after 30 mins", "assay_type": "ADME, organism-based", "settings": "papio hamadryas, read-out: Drug uptake", "outline": "as §1"}, "[16]": {"assay": "Biodistribution in baboon lung at 170 mg, iv after 30 mins", "assay_type": "ADME, organism-based", "settings": "papio hamadryas, read-out: Drug uptake", "outline": "as §1"}, "[17]": {"assay": "Biodistribution in baboon kidney cortex at 170 mg, iv after 30 mins", "assay_type": "ADME, organism-based", "settings": "papio hamadryas, read-out: Drug uptake", "outline": "as §1"}, "[18]": {"assay": "Biodistribution in baboon kidney medulla at 170 mg, iv after 30 mins", "assay_type": "ADME, organism-based", "settings": "papio hamadryas, read-out: Drug uptake", "outline": "as §1"}, "[19]": {"assay": "Biodistribution in baboon gallbladder at 170 mg, iv after 30 mins", "assay_type": "ADME, organism-based, Gall bladder", "settings": "papio hamadryas, read-out: Drug uptake", "outline": "as §1"}, "[20]": {"assay": "Biodistribution in baboon plasma at 170 mg, iv after 30 mins", "assay_type": "ADME, organism-based", "settings": "papio hamadryas, read-out: Drug uptake", "outline": "as §3"}, "[21]": {"assay": "Biodistribution in baboon heart at 170 mg, iv after 60 mins", "assay_type": "ADME, organism-based", "settings": "papio hamadryas, read-out: Drug uptake", "outline": "as §1"}, "[22]": {"assay": "Biodistribution in baboon lung at 170 mg, iv after 60 mins", "assay_type": "ADME, organism-based", "settings": "papio hamadryas, read-out: Drug uptake", "outline": "as §1"}, "[23]": {"assay": "Biodistribution in baboon kidney cortex at 170 mg, iv after 60 mins", "assay_type": "ADME, organism-based", "settings": "papio hamadryas, read-out: Drug uptake", "outline": "as §1"}, "[24]": {"assay": "Biodistribution in baboon kidney medulla at 170 mg, iv after 60 mins", "assay_type": "ADME, organism-based", "settings": "papio hamadryas, read-out: Drug uptake", "outline": "as §1"}, "[25]": {"assay": "Biodistribution in baboon gallbladder at 170 mg, iv after 60 mins", "assay_type": "ADME, organism-based, Gall bladder", "settings": "papio hamadryas, read-out: Drug uptake", "outline": "as §1"}, "[26]": {"assay": "Biodistribution in baboon plasma at 170 mg, iv after 60 mins", "assay_type": "ADME, organism-based", "settings": "papio hamadryas, read-out: Drug uptake", "outline": "as §3"}, "[27]": {"assay": "Biodistribution in baboon heart at 170 mg, iv after 90 mins", "assay_type": "ADME, organism-based", "settings": "papio hamadryas, read-out: Drug uptake", "outline": "as §1"}, "[28]": {"assay": "Biodistribution in baboon lung at 170 mg, iv after 90 mins", "assay_type": "ADME, organism-based", "settings": "papio hamadryas, read-out: Drug uptake", "outline": "as §1"}, "[29]": {"assay": "Biodistribution in baboon kidney cortex at 170 mg, iv after 90 mins", "assay_type": "ADME, organism-based", "settings": "papio hamadryas, read-out: Drug uptake", "outline": "as §1"}, "[30]": {"assay": "Biodistribution in baboon kidney medulla at 170 mg, iv after 90 mins", "assay_type": "ADME, organism-based", "settings": "papio hamadryas, read-out: Drug uptake", "outline": "as §1"}, "[31]": {"assay": "Biodistribution in baboon gallbladder at 170 mg, iv after 90 mins", "assay_type": "ADME, organism-based, Gall bladder", "settings": "papio hamadryas, read-out: Drug uptake", "outline": "as §1"}, "[32]": {"assay": "Biodistribution in baboon plasma at 170 mg, iv after 90 mins", "assay_type": "ADME, organism-based", "settings": "papio hamadryas, read-out: Drug uptake", "outline": "as §3"}, "[33]": {"assay": "Biodistribution in iv dosed monkey brain after 6 hrs", "assay_type": "ADME, organism-based, Macaca mulatta", "settings": "rhesus monkey, read-out: Drug uptake"}}, "data": [{"smiles": "CO[C@H]1/C=C/O[C@@]2(C)Oc3c(C)c(O)c4cc(c(/C=N/N5CCN([11CH3])CC5)c(O)c4c3C2=O)NC(=O)/C(C)=C\\C=C\\C(C)[C@H](O)[C@@H](C)[C@@H](O)[C@@H](C)[C@H](OC(C)=O)[C@@H]1C", "note": "(stereo partly drawn)", "values": [{"measurement": "concentration at 3 h", "setting": "[1]", "result": 1790, "unit": "ng/g"}, {"measurement": "concentration at 0.25 h", "setting": "[2]", "result": 259, "unit": "µg/mL"}, {"measurement": "concentration at 1.5 h", "setting": "[3]", "result": 300, "unit": "µg/mL"}, {"measurement": "concentration at 1 h", "setting": "[4]", "result": 288, "unit": "µg/mL"}, {"measurement": "concentration at 0.5 h", "setting": "[5]", "result": 276, "unit": "µg/mL"}, {"measurement": "concentration at 0.5 h", "setting": "[6]", "result": 1.09, "unit": "µg/mL"}, {"measurement": "concentration at 1 h", "setting": "[7]", "result": 0.912, "unit": "µg/mL"}, {"measurement": "concentration at 1.5 h", "setting": "[8]", "result": 1.21, "unit": "µg/mL"}, {"measurement": "concentration at 0.25 h", "setting": "[9]", "result": 7.28, "unit": "µg/mL"}, {"measurement": "concentration at 0.25 h", "setting": "[10]", "result": 5.03, "unit": "µg/mL"}, {"measurement": "concentration at 0.25 h", "setting": "[11]", "result": 15.8, "unit": "µg/mL"}, {"measurement": "concentration at 0.25 h", "setting": "[12]", "result": 36.4, "unit": "µg/mL"}, {"measurement": "concentration at 0.25 h", "setting": "[13]", "result": 121, "unit": "µg/mL"}, {"measurement": "concentration at 0.25 h", "setting": "[14]", "result": 2.81, "unit": "µg/mL"}, {"measurement": "concentration at 0.5 h", "setting": "[15]", "result": 5.28, "unit": "µg/mL"}, {"measurement": "concentration at 0.5 h", "setting": "[16]", "result": 2.83, "unit": "µg/mL"}, {"measurement": "concentration at 0.5 h", "setting": "[17]", "result": 6.34, "unit": "µg/mL"}, {"measurement": "concentration at 0.5 h", "setting": "[18]", "result": 11.6, "unit": "µg/mL"}, {"measurement": "concentration at 0.5 h", "setting": "[19]", "result": 586, "unit": "µg/mL"}, {"measurement": "concentration at 0.5 h", "setting": "[20]", "result": 1.5, "unit": "µg/mL"}, {"measurement": "concentration at 1 h", "setting": "[21]", "result": 1.93, "unit": "µg/mL"}, {"measurement": "concentration at 1 h", "setting": "[22]", "result": 2.53, "unit": "µg/mL"}, {"measurement": "concentration at 1 h", "setting": "[23]", "result": 0.43, "unit": "µg/mL"}, {"measurement": "concentration at 1 h", "setting": "[24]", "result": 6.73, "unit": "µg/mL"}, {"measurement": "concentration at 1 h", "setting": "[25]", "result": 983, "unit": "µg/mL"}, {"measurement": "concentration at 1 h", "setting": "[26]", "result": 1.14, "unit": "µg/mL"}, {"measurement": "concentration at 1.5 h", "setting": "[27]", "result": 6.8, "unit": "µg/mL"}, {"measurement": "concentration at 1.5 h", "setting": "[28]", "result": 6.78, "unit": "µg/mL"}, {"measurement": "concentration at 1.5 h", "setting": "[29]", "result": 8.19, "unit": "µg/mL"}, {"measurement": "concentration at 1.5 h", "setting": "[30]", "result": 9.44, "unit": "µg/mL"}, {"measurement": "concentration at 1.5 h", "setting": "[31]", "result": 1010, "unit": "µg/mL"}, {"measurement": "concentration at 1.5 h", "setting": "[32]", "result": 1.16, "unit": "µg/mL"}]}, {"smiles": "CO[C@H]1/C=C/O[C@@]2(C)Oc3c(C)c(O)c4cc(c(/C=N/N5CCN([14CH3])CC5)c(O)c4c3C2=O)NC(=O)/C(C)=C\\C=C\\C(C)[C@H](O)[C@@H](C)[C@@H](O)[C@@H](C)[C@H](OC(C)=O)[C@@H]1C", "note": "(stereo partly drawn)", "values": [{"measurement": "concentration at 6 h", "setting": "[33]", "result": 870, "unit": "ng/g"}]}]}
